Assay results collected from several papers.
Each line is one published result; the experiments were not run side by side.
Technique: competition with immobilised ligand
RPS6KA1 C-terminal kinase domain: Ribosomal protein S6 kinase alpha-1, C-terminal kinase domain (RPS6KA1, Homo sapiens, UniProt Q15418)
RPS6KA1 N-terminal kinase domain: Ribosomal protein S6 kinase alpha-1, N-terminal kinase domain (RPS6KA1, Homo sapiens, UniProt Q15418)

CN(C)c1ncnc(-c2ccc3nc(Nc4cc(CN5CCN(C(=O)CC(F)(F)F)CC5)ccn4)[nH]c3c2)c1Cl
remaining binding (RPS6KA1 C-terminal kinase domain; cell-free assay; 1 µM): 98%

CN(C)c1nccc(-c2cnn3ncccc23)n1
remaining binding (RPS6KA1 N-terminal kinase domain; binding; 1 µM): 100%

CNC(=O)[C@@H]1CC[C@@H](n2c(-c3ccc4cnccc4c3)nc3ccc(C(=O)NCc4cccc(C(N)=O)c4)cc32)C1
remaining binding (RPS6KA1 C-terminal kinase domain; binding; 1 µM): 100%

CCN1CCN(Cc2ccc(C(=O)Nc3ccc(C)c(Oc4ccc5c(c4)CC(=O)N5)c3)cc2C(F)(F)F)CC1
remaining binding (RPS6KA1 N-terminal kinase domain; binding; 1 µM): 91%

O=C(NCC1CCOCC1)c1n[nH]cc1NC(=O)c1c(F)cccc1F
remaining binding (RPS6KA1 C-terminal kinase domain; binding; 1 µM): 93%

CC1CCCN1c1nccc(-c2cnn3ncccc23)n1 (stereo not drawn)
remaining binding (RPS6KA1 C-terminal kinase domain; binding; 1 µM): 77%

O=C(c1ccc(Nc2ncc(Cl)c(-c3cc4ccccc4s3)n2)cc1)N1CCC(N2CCCC2)CC1
remaining binding (RPS6KA1 C-terminal kinase domain; binding; 1 µM): 82%

N[C@H]1CCN(c2nccc(-c3cnn4ncccc34)n2)C1
remaining binding (RPS6KA1 N-terminal kinase domain; binding; 1 µM): 100%

CC(=O)c1c(NS(C)(=O)=O)c2cc(-c3ccc(Cl)cc3)c(-c3ccc(Cl)cc3Cl)nc2n(C)c1=O
remaining binding (RPS6KA1 C-terminal kinase domain; cell-free assay; 1 µM): 88%

c1cncc(-c2cccc(Nc3nccc(NC4CCCCC4)n3)c2)c1
remaining binding (RPS6KA1 C-terminal kinase domain; binding; 10 µM): 99%

COc1ccnn2ncc(-c3ccnc(N(C)C)n3)c12
remaining binding (RPS6KA1 N-terminal kinase domain; binding; 1 µM): 100%

CC(C)(O)c1cncc(-c2nc3ccc(F)cc3n2C2CC2)c1
remaining binding (RPS6KA1 C-terminal kinase domain; cell-free assay; 1 µM): 100%

C=CC(=O)N1CCC(C(=O)NCC(=O)N2CCN(c3nc(-c4cnc(N)nc4C(F)F)nc(N4CCOCC4)n3)CC2)CC1
remaining binding (RPS6KA1 N-terminal kinase domain; binding; 1 µM): 100%

CCC(=N\O)/C(C)=C/c1ccc(F)cc1
remaining binding (RPS6KA1 N-terminal kinase domain; cell-free assay; 1 µM): 100%

CN(c1nccc(-c2cnn3ncccc23)n1)C1CC1
remaining binding (RPS6KA1 C-terminal kinase domain; binding; 1 µM): 100%

N#CC1(c2ccccn2)CCN(Cc2cc(C(=O)N3CCCC3)c(=O)n3ccccc23)CC1
remaining binding (RPS6KA1 N-terminal kinase domain; cell-free assay; 1 µM): 100%

COc1ncc2cc3ccccc3nc2c1C#N
remaining binding (RPS6KA1 N-terminal kinase domain; cell-free assay; 5 µM): 91%

O=C(N[C@H]1CCCCC/C=C\C2C[C@@]2(C(=O)O)NC(=O)[C@@H]2C[C@@H](Oc3ccncc3)CN2C1=O)OC1CCCC1 (stereo partly drawn)
remaining binding (RPS6KA1 N-terminal kinase domain; binding; 1 µM): 100%

O=C(c1ccc(Nc2ncc(Cl)c(-c3ccc(Cl)s3)n2)cc1)N1CCC(N2CCCC2)CC1
remaining binding (RPS6KA1 C-terminal kinase domain; binding; 1 µM): 72%

CO[C@@H](C)c1c(Nc2ccc([C@H](N(C)C(=O)C3CCS(=O)(=O)CC3)C(F)(F)F)cc2)cnc2cc(Cl)nn12
remaining binding (RPS6KA1 C-terminal kinase domain; cell-free assay; 1 µM): 91%

C[C@H]1CCN(c2nccc(-c3cnn4ncccc34)n2)C1
remaining binding (RPS6KA1 C-terminal kinase domain; binding; 1 µM): 30%
